Reference: ChEMBL document CHEMBL4680121, “Development of (4-methoxyphenyl)-1H-tetrazol-5-amine regioisomers as a new class of selective antitubercular agents” (Eur J Med Chem, 2020)

Experiments:
Format in all cases: functional
[1] = tested on: Mycobacterium tuberculosis; test: Antitubercular activity against PAS/INH/EMB/RMP-resistant Mycobacterium tuberculosis Spec.210 assessed as inhibition of microbial growth incubated for 1 week by MABA method; settings: Mycobacterium tuberculosis, 210, 168 h; time 1 weeks
In short: (§1)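 Microplate Alamar Blue assay in Middlebrook 7H9 broth with 10% OADC. Inoculum from fresh LJ culture was adjusted to McFarland 1 and diluted 1:20. DMSO stocks were two-fold serially diluted to final 0.125–512 µg/ml, with growth and sterile controls. Plates ran 1 week at 37 °C, then Alamar blue was added for 24 h. MIC is the lowest concentration preventing the blue-to-pink change.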

[2] = tested on: Mycobacterium tuberculosis; test: Antitubercular activity against INH-resistant Mycobacterium tuberculosis Spec.800 harboring InhA promoter mutation assessed as inhibition of microbial growth incubated for 1 week by MABA method; settings: time 1 weeks; in short: as §1
[3] = tested on: Mycobacterium tuberculosis; test: Potency index, Ratio of rifampicin MIC to test compound MIC for antitubercular activity against PAS/INH/EMB/RMP-resistant Mycobacterium tuberculosis Spec.210 assessed as inhibition of microbial growth incubated for 1 week by MABA method; settings: time 1 weeks
[4] = tested on: Mycobacterium tuberculosis; test: Potency index, Ratio of ethambutol MIC to test compound MIC for antitubercular activity against PAS/INH/EMB/RMP-resistant Mycobacterium tuberculosis Spec.210 assessed as inhibition of microbial growth incubated for 1 week by MABA method; settings: time 1 weeks
[5] = tested on: Mycobacterium tuberculosis; test: Potency index, Ratio of isoniazid MIC to test compound MIC for antitubercular activity against PAS/INH/EMB/RMP-resistant Mycobacterium tuberculosis Spec.210 assessed as inhibition of microbial growth incubated for 1 week by MABA method; settings: time 1 weeks
[6] = tested on: Mycobacterium tuberculosis; test: Potency index, Ratio of streptomycin MIC to test compound MIC for antitubercular activity against PAS/INH/EMB/RMP-resistant Mycobacterium tuberculosis Spec.210 assessed as inhibition of microbial growth incubated for 1 week by MABA method; settings: time 1 weeks
[7] = tested on: Mycobacterium tuberculosis; test: Antitubercular activity against PAS/INH/EMB/RMP-resistant Mycobacterium tuberculosis Spec.210 assessed as inhibition of microbial growth by classical test tube method
In short: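 Classical test-tube serial dilution in Youmans' modified Proskauer–Beck liquid medium with 10% bovine serum. Inoculum came from 14-day-old cultures. Compounds were given as DMSO solutions (stock 10 mg/ml), diluted geometrically in medium to 3.1–100 µg/ml, and incubated at 37 °C. MIC is the minimum concentration inhibiting growth relative to a no-compound control.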

With `COc1ccc(Nc2nnnn2-c2cccc(F)c2)cc1` as the compound, how does the MIC [1] read?
The MIC was 16 µg/mL.

What about the MIC [2] of the same compound?
Its MIC is 256 µg/mL.

`COc1ccc(Nc2nnnn2-c2ccccc2Cl)cc1` was tested. Which MIC [1] did it give?
The MIC was 8 µg/mL.

And the MIC [2]?
Its MIC is 128 µg/mL.

And the Ratio [3]?
Its Ratio is 2.

And the Ratio [4]?
The Ratio was 2.

And the Ratio [5]?
The Ratio was 2.

And the Ratio [6]?
Its Ratio is 2.

Which MIC [7] does the source give for `COc1ccc(NC(S)=Nc2ccc(F)cc2)cc1` here?
The MIC was 100 µg/mL.

`COc1ccc(NC(=S)Nc2cccc(F)c2)cc1` was tested. Which MIC [7] did it give?
Its MIC is 100 µg/mL.

Which MIC [7] does the source give for `COc1ccc(NC(=S)Nc2cccc(Br)c2)cc1` here?
The MIC was 50 µg/mL.

With `COc1ccc(-n2nnnc2Nc2ccc(Cl)cc2)cc1` as the compound, how does the MIC [1] read?
The MIC was 16 µg/mL.

What about the MIC [2] of the same compound?
The MIC was 256 µg/mL.

How did the MIC [7] turn out when `COc1ccc(NC(=S)Nc2cccc(Cl)c2)cc1` was run?
Its MIC is 100 µg/mL.

Which MIC [1] does the source give for `COc1ccc(Nc2nnnn2-c2ccccc2F)cc1` here?
Its MIC is 16 µg/mL.

What does the source list for `COc1ccc(Nc2nnnn2-c2ccc(Cl)cc2)cc1`?
MIC [1]: 8 µg/mL; MIC [2]: 128 µg/mL; Ratio [3]: 2; Ratio [4]: 2; Ratio [5]: 2; Ratio [6]: 2

Which MIC [7] does the source give for `COc1ccc(NC(=S)Nc2ccccc2Br)cc1` here?
The MIC was 50 µg/mL.

For `COc1ccc(-n2nnnc2Nc2ccccc2Cl)cc1`, which MIC [1] is on record?
The MIC was 8 µg/mL.

And the MIC [2]?
Its MIC is 256 µg/mL.

And the Ratio [3]?
Its Ratio is 2.

And the Ratio [4]?
Its Ratio is 2.

What about the Ratio [5] of the same compound?
The Ratio was 2.

And the Ratio [6]?
Its Ratio is 2.

What does the source list for `COc1ccc(Nc2nnnn2-c2cccc(Cl)c2)cc1`?
MIC [1]: 8 µg/mL; MIC [2]: 128 µg/mL; Ratio [3]: 2; Ratio [4]: 2; Ratio [5]: 2; Ratio [6]: 2

How did the MIC [1] turn out when `COc1ccc(Nc2nnnn2-c2ccc(Br)cc2)cc1` was run?
The MIC was 16 µg/mL.

What about the MIC [2] of the same compound?
Its MIC is 256 µg/mL.

Which MIC [1] does the source give for `COc1ccc(-n2nnnc2Nc2cccc(Cl)c2)cc1` here?
Its MIC is 32 µg/mL.

What about the MIC [2] of the same compound?
The MIC was 256 µg/mL.

Which MIC [7] does the source give for `COc1ccc(NC(=S)Nc2ccc(Cl)cc2)cc1` here?
Its MIC is 50 µg/mL.

With `CO[C@H]1/C=C/O[C@@]2(C)Oc3c(C)c(O)c4c(O)c(c(/C=N/N5CCN(C)CC5)c(O)c4c3C2=O)NC(=O)/C(C)=C\C=C\[C@H](C)[C@H](O)[C@@H](C)[C@@H](O)[C@@H](C)[C@H](OC(C)=O)[C@@H]1C` [RIFAMPIN] as the compound, how does the MIC [1] read?
The MIC was 32 µg/mL.

And the MIC [2]?
Its MIC is 1 µg/mL.

And the MIC [7]?
The MIC was 50 µg/mL.

`COc1ccc(NC(=S)Nc2ccc(Br)cc2)cc1` was tested. Which MIC [7] did it give?
Its MIC is over 100 µg/mL.

With `COc1ccc(NC(=S)Nc2ccccc2Cl)cc1` as the compound, how does the MIC [7] read?
The MIC was 50 µg/mL.

Which results are given for `COc1ccc(Nc2nnnn2-c2ccccc2Br)cc1`?
MIC [1]: 16 µg/mL; MIC [2]: 256 µg/mL

How did the MIC [1] turn out when `NNC(=O)c1ccncc1` [ISONIAZID] was run?
Its MIC is 16 µg/mL.

And the MIC [2]?
Its MIC is 2 µg/mL.

What about the MIC [7] of the same compound?
The MIC was 12.5 µg/mL.

For `COc1ccc(Nc2nnnn2-c2cccc(Br)c2)cc1`, which MIC [1] is on record?
Its MIC is 16 µg/mL.

What about the MIC [2] of the same compound?
Its MIC is 256 µg/mL.

Which MIC [1] does the source give for `COc1ccc(-n2nnnc2Nc2ccccc2Br)cc1` here?
Its MIC is 64 µg/mL.

And the MIC [2]?
The MIC was 512 µg/mL.

For `COc1ccc(NC(=S)Nc2ccccc2F)cc1`, which MIC [7] is on record?
The MIC was 100 µg/mL.

How did the MIC [1] turn out when `COc1ccc(-n2nnnc2Nc2cccc(F)c2)cc1` was run?
Its MIC is 8 µg/mL.

What about the MIC [2] of the same compound?
Its MIC is 256 µg/mL.

What about the Ratio [3] of the same compound?
Its Ratio is 2.

What about the Ratio [4] of the same compound?
The Ratio was 2.

And the Ratio [5]?
Its Ratio is 2.

What about the Ratio [6] of the same compound?
Its Ratio is 2.

Which results are given for `CC[C@@H](CO)NCCN[C@@H](CC)CO` [ETHAMBUTOL]?
MIC [1]: 32 µg/mL; MIC [2]: 2 µg/mL; MIC [7]: 50 µg/mL

With `CN[C@@H]1[C@H](O[C@H]2[C@H](O[C@H]3[C@H](O)[C@@H](O)[C@H](N=C(N)N)[C@@H](O)[C@@H]3N=C(N)N)O[C@@H](C)[C@]2(O)C=O)O[C@@H](CO)[C@H](O)[C@H]1O` [STREPTOMYCIN] as the compound, how does the MIC [1] read?
The MIC was 16 µg/mL.

And the MIC [2]?
Its MIC is 1 µg/mL.

And the MIC [7]?
Its MIC is 25 µg/mL.

Which results are given for `COc1ccc(Nc2nnnn2-c2ccc(F)cc2)cc1`?
MIC [1]: 8 µg/mL; MIC [2]: 128 µg/mL; Ratio [3]: 2; Ratio [4]: 2; Ratio [5]: 2; Ratio [6]: 2

For `COc1ccc(-n2nnnc2Nc2ccccc2F)cc1`, which MIC [1] is on record?
Its MIC is 16 µg/mL.

What does the source list for `COc1ccc(-n2nnnc2Nc2ccc(F)cc2)cc1`?
MIC [1]: 32 µg/mL; MIC [2]: 512 µg/mL
